Compound activity deposited in PubChem BioAssay by several laboratories.
In the library only some 2.9% were active in any assay of this set; here they are far more common.
HTR1E antagonist: 5-HT1E receptor antagonists, primary screen, cell-based, HTS | actives 0.99% (n = 65,000) | inhibition, % at 6 µM | 5-hydroxytryptamine receptor 1E (Homo sapiens), P28566 | AID 571, 2007 | CHO 5-HT1E Ga15 NFAT-bla reporter, FRET, antagonist;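 active means inhibition above a set limit, the mean inhibition across every tested compound plus 3 SD, cut at about 29% in these data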;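 further: signal is the 460 over 535 nm emission ratio of beta-lactamase substrate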
SK-BR-3 tox 24h: SK-BR-3 proliferation inhibitors, primary screen, cell-based, human, 24 h. SK-BR-3 viability, CellTiter-Glo ATP luminescence; active compounds read low. actives 0.47% (n = 41,000). AID 847, 2007. viability, % at 10 µM;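 active means viability at or below the median of all test compounds minus 3 SD, in both replicates if run twice, cut at about 45% in these data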
HEK293 NFkB inh: inhibitors of PMA/ionomycin-induced NF-kB reporter, primary screen, antigen receptor NF-kB inhibitor project, cell-based, HEK-293 luciferase reporter, luminescence | inhibition, % at 3 µM | AID 465, 2006 | HEK-293 NF-kB luciferase reporter | actives 0.21% (n = 62,000);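 active means inhibition above the mean of all tested compounds plus 3 SD, cut at about 40% in these data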
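Material: HEK-293 cells with stable firefly luciferase reporter driven by four HIV NF-kB elements / Also added: PMA plus ionomycin mix as NF-kB-activating stimulus / Compound dosing: 3 µM once, 0.30% DMSO / Times: 1 h pretreatment, 16 h stimulation, 37 °C / Signal: luminescence / Evaluation: per-plate % inhibition versus controls / Benchmarks: DMSO and 10 µM reference inhibitor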
5HT1a antag: human 5-HT1a receptor antagonists, primary screen, cell-based, CHO, Ga15 NFAT-bla reporter; 5-hydroxytryptamine receptor 1A (Homo sapiens), P08908; CHO 5-HT1a Ga15 NFAT-bla reporter, antagonist mode; inhibition, % at 10 µM; actives 0.68% (n = 62,000); AID 612, 2007;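 active means inhibition above the mean of all tested compounds plus 3 SD, cut at about 43% in these data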;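 further: receptor stimulated by 5-CT agonist at 100 nM near EC80; beta-lactamase reporter measured by ratiometric fluorescence of a cleavable substrate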
Target sequence (P08908 whole entry, looked up): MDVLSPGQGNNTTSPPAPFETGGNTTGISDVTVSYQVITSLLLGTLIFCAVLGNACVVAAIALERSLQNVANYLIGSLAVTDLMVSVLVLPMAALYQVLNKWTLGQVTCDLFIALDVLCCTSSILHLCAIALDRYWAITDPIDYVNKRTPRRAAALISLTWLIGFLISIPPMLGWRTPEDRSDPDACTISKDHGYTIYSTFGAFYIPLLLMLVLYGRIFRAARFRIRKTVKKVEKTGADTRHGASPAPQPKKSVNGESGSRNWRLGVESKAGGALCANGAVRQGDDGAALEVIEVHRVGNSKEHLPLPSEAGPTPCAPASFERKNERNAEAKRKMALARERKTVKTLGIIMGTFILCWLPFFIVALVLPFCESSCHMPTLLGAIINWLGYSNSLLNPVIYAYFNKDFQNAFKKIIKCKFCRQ
5HT1a ag: human 5-HT1a receptor agonists, primary screen, cell-based, CHO, Ga15 NFAT-bla reporter; 5-hydroxytryptamine receptor 1A (Homo sapiens), P08908; CHO 5-HT1a Ga15 NFAT-bla reporter, FRET ratio; 0% basal, 100% maximal reference agonist; activation, % at 10 µM; actives 0.56% (n = 65,000);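 active means activation above the screen-wide mean activation plus 3 SD, cut at about 19% in these data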
HTR1E agonist: 5-HT1E receptor agonists, primary screen, cell-based, HTS. 5-hydroxytryptamine receptor 1E (Homo sapiens), P28566. CHO 5-HT1E Ga15 NFAT-bla reporter, FRET; 0% DMSO wells, 100% control agonist wells. activation, % at 6 µM. actives 0.69% (n = 65,000);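 active means activation above a set limit, the screen-wide mean activation plus 3 SD, cut at about 8.5% in these data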
Large screens that a line does not name were inactive.

CCOc1cc(C)c(Cl)cc1S(=O)(=O)NCC1CCCO1 (stereo not drawn)	HTR1E antagonist 31.0
CC1CCCCN1C(=O)CSc1nnc(-c2c[nH]c3ccccc23)o1 (stereo not drawn)	HTR1E agonist 23
COCCCNC(=O)CCn1c(=O)c2ccccc2n(CC(=O)Nc2c(C)cccc2C)c1=O	none
O=C(CSc1nnc(-c2c[nH]c3ccccc23)o1)N(Cc1ccccc1)c1ccc(F)cc1	none
Cn1c(=O)c2c(nc(SC3C(=O)CC(C)(C)CC3=O)n2C)n(C)c1=O	none
O=C(O)CCCC(=O)N1CCN(C(c2ccccc2)c2ccccc2)CC1	none (no result: HEK293 NFkB inh, 5HT1a antag)
CCn1c(SCC(=O)Nc2ccc3c(c2)OCO3)nnc1-c1ccccc1O	none
COc1ccc(-c2nnc(SCc3nnc(-c4ccc(Cl)cc4)o3)n2-c2ccccc2)cc1	none (no result: SK-BR-3 tox 24h)
c1ccc(-c2csc3ncn4cnnc4c23)cc1	HTR1E antagonist 32
CCn1c(CN2CCCCCC2=O)nnc1SCc1cnc(-c2ccccc2)s1	none (no result: SK-BR-3 tox 24h)
CN1/C(=C/C(=O)c2nc(S(C)(=O)=O)ncc2Cl)C(C)(C)c2ccccc21	HTR1E antagonist 51, 5HT1a antag 62 (no result: SK-BR-3 tox 24h)
CC(C)N(C(=O)CSc1nnc(NC(=O)C2CCC2)s1)C(C)C	SK-BR-3 tox 24h 42
O=C(CN1C(=O)C2C3C=CC(C3)C2C1=O)Nc1ccc2c(c1)OCCO2 (stereo not drawn)	SK-BR-3 tox 24h 32.0
COc1ccc(C(=O)Nc2ccc(Cl)cc2C(=O)NCc2ccco2)cc1OC	HTR1E antagonist 40
COc1ccc(OC)c(-c2csc(N(Cc3ccco3)C(=O)c3cccs3)n2)c1	5HT1a antag 43
CCOC(=O)C1CCCN(C(=O)c2cc3c(-c4cccc(OC)c4)nn(C)c3s2)C1 (stereo not drawn)	none (no result: SK-BR-3 tox 24h)
Cc1ccc(-c2cnc(NC(=O)CCC(=O)N3CCCCC3)n2C)cc1	HEK293 NFkB inh 65.0
CN(C)c1ccc(C2C=C(c3ccc(Cl)cc3OC(F)F)Nc3ncnn32)cc1 (stereo not drawn)	5HT1a ag 28
N#Cc1c(-c2ccco2)cc(-c2cccnc2)nc1N	HTR1E antagonist 38
CCN(CC)C(=O)c1csc(Nc2ccc(C)cc2)n1	SK-BR-3 tox 24h 38
COc1ccc(-c2nc(N)ncc2Oc2ccccc2Br)c(O)c1	5HT1a antag 44
CN1/C(=C\C(=O)c2ccco2)C(C)(C)c2ccccc21	none (no result: SK-BR-3 tox 24h)
O=C(CS(=O)(=O)Cc1ccccc1)N1CCN(c2cccc(C(F)(F)F)c2)CC1	none
CCOc1ccc(NS(=O)(=O)c2cc(Cl)ccc2OC)cc1	none
COc1ccc(-c2nc(CS(=O)CC(=O)NCc3ccco3)c(C)o2)cc1OC (stereo not drawn)	HTR1E antagonist 29.2 (no result: SK-BR-3 tox 24h)
CCn1nnc(-c2ccccc2NC(=O)c2cccc(-n3cnnn3)c2)n1	SK-BR-3 tox 24h 42
CC1(C)CC(=O)C(C(=O)CCCCC(=O)C2C(=O)CC(C)(C)CC2=O)C(=O)C1	none (no result: SK-BR-3 tox 24h)
c1ccc2c(c1)nc(NCCN1CCOCC1)c1nncn12	none (no result: SK-BR-3 tox 24h)
COc1ccc(-c2nc(CS(=O)CC(=O)N3CCCC3)c(C)o2)cc1 (stereo not drawn)	5HT1a ag 100.9 (no result: SK-BR-3 tox 24h)
CCOC(=O)c1cc2c(ccn2C)n1CC(=O)N1CCN(c2ccccc2)CC1	none
O=C(Nc1ccc(OC(F)(F)F)cc1)C1CCCN(S(=O)(=O)c2cccnc2)C1 (stereo not drawn)	none
COc1ccc(Cl)cc1N1C(=O)C2CCCN2C1c1ccc(F)cc1 (stereo not drawn)	none (no result: SK-BR-3 tox 24h)
COCCCNC(=O)CCCn1c(=O)c2ccccc2n(CC(=O)Nc2c(C)cc(C)cc2C)c1=O	HTR1E agonist 43
Cc1ccc(-c2noc(C3CCCN(C(=O)c4ccc(F)cc4F)C3)n2)cc1 (stereo not drawn)	SK-BR-3 tox 24h 42
Brc1cnn(-c2nc(N3CCOCC3)nc(N3CCOCC3)n2)c1	none (no result: SK-BR-3 tox 24h)
Cc1cccc2cc3c(nc12)SC(=NCC1CCCO1)N(Cc1ccco1)C3 (stereo not drawn)	HTR1E antagonist 32, 5HT1a antag 57
CN(Cc1nc(-c2ccncc2)no1)S(=O)(=O)c1ccc(Br)cc1	none
